The test system of data set [1] is Hepatitis C virus. The data set can be described thus: Inhibition of HCV 1b NS5Bdelta21 polymerase assessed as [3H]UTP incorporated into the biotinylated primer after 90 mins by scintillation counting. Type of data set: functional, Hepatitis C virus subtype 1b.
Data set [2] can be described thus: Cytotoxicity against human HuH7 cells. Format: cell-based, Huh-7. The following applies: read-out: TC50 (the source's name).
In data set [3] the test system is Hepatitis C virus. The data set can be described thus: Antiviral activity against HCV1b in human Huh7 cells assessed as reduction of viral RNA replication after 72 hrs by luciferase reporter assay. Format: functional, organism-based, Hepacivirus hominis. The settings on record: genotype 1b, Huh-7, 72 h. Background: In a reporter assay the amount or activity of a reporter protein is the signal.

Data set [4] can be described thus: Inhibition of calf thymus DNA-directed RNA polymerase 2 assessed as [33P]UTP incorporated into the RNA after 120 mins by scintillation counting. Set-up: species or system Bos taurus.
Data set [5] can be described thus: Solubility in phosphate buffer at pH 7.2 after 24 hrs by shake flask method. Format: physicochemical.
In the next data set the test system is Liver microsomes. The data set is described as follows: (§1) Half life in human liver microsomes at 10 uM. The settings on record: microsomes, 10 µM. Format: ADME, Microsome. Put shortly: (§2)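 Half-life was measured with compound at 10 µM in human or rat liver microsomes.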
For a further data set, the target named is Cytochrome P450 3A4 (Homo sapiens, UniProt P08684). The data set can be described thus: Inhibition of CYP3A4. Format: ADME.
Chain of Cytochrome P450 3A4 (P08684 whole entry): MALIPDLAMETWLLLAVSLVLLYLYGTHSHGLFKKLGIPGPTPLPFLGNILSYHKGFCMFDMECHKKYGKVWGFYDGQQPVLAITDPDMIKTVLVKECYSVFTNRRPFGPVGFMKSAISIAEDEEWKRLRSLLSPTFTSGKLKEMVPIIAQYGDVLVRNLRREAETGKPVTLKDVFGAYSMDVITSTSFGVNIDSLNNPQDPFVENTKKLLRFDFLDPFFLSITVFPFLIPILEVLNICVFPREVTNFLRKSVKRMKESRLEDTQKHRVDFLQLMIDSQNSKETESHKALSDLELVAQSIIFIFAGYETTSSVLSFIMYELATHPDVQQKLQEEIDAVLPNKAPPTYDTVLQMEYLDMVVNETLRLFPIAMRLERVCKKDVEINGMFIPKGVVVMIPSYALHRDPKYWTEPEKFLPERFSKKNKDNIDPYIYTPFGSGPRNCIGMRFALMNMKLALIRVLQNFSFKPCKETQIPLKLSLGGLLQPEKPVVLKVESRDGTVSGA
Data set [6] is described as follows: Permeability across human Caco-2 cells. Type of data set: ADME, cell-based. The settings on record: read-out: permeability. For orientation: Caco-2 cells form a polarised layer with tight junctions and transporters.
Data set [7] can be described thus: as §1. Format: ADME, Microsome. The settings on record: liver microsomes. Put shortly: as §2
For orientation: Liver microsomes are a subcellular fraction often used to study metabolism.

Data set [8] can be described thus: Half life in rat liver microsomes at 10 uM. Type of data set: ADME, Microsome. The method in brief: as §2
A further data set has as its target Cytochrome P450 2C9 (Homo sapiens, UniProt P11712). The data set can be described thus: Inhibition of CYP2C9. Type of data set: ADME.
The next data set deals with Cytochrome P450 2C19 (Homo sapiens, UniProt P33261). The data set is described as follows: Inhibition of CYP2C19. Type of data set: ADME.
Chain of Cytochrome P450 2C19 (P33261 whole entry): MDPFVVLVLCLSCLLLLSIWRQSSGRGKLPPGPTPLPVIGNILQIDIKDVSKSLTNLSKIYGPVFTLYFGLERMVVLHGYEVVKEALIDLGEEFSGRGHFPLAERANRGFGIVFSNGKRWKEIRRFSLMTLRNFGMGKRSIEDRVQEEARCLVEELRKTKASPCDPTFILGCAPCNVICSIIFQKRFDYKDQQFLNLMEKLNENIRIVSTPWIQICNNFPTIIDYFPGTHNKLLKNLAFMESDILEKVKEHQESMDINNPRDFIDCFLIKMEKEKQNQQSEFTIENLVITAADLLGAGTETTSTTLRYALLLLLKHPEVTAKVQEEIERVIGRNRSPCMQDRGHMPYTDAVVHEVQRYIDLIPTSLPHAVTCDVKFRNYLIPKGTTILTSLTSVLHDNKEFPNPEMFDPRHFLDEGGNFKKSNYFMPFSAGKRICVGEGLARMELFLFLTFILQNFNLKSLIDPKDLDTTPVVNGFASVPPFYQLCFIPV
Data set [9] can be described thus: Cmax in Sprague-Dawley rat plasma at 5 mg/kg, po. Type of data set: ADME, organism-based. Further details: dose 5 mg/kg, route oral. Put shortly:
(§3)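 Male Sprague-Dawley rats, fasted overnight, given 5 mg/kg by oral gavage in 0.5% methocel/0.3% Tween-80. Plasma was pooled from three animals at each time point over 0–8 h. Compound was quantified after liquid–liquid extraction by HPLC with UV detection.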

Data set [10] is described as follows: Tmax in Sprague-Dawley rat plasma at 5 mg/kg, po. Format: ADME, organism-based. Further details: dose 5 mg/kg, route oral. Put shortly:
as §3

A short description of data set [11]: AUC in Sprague-Dawley rat plasma at 5 mg/kg, po. Format: ADME, organism-based. Further details: dose 5 mg/kg, route oral. The method in brief: as §3
Data set [12] is described as follows: Mean residence time in Sprague-Dawley rat plasma at 5 mg/kg, po. Set-up: dose 5 mg/kg, route oral. Format: ADME, organism-based. The method in brief: as §3
A further data set is filed under the species Homo sapiens. The data set is described as follows: Protein binding in human plasma by equilibrium dialysis method. The settings on record: read-out: PPB (converted).

≈ marks a conversion by molar mass, not a printed value.

What is called IC50 is the midpoint of a concentration-inhibition curve. The EC50 is the concentration at which the effect is half-maximal. Usually thermodynamic solubility stands for solubility found after equilibrating the solid with the medium. For orientation: half-life means the time in which the quantity being followed falls by half. Lower therefore signals fast loss. In general, Cmax refers to the maximum level reached in the sampled fluid or tissue. A word on the Tmax: it is the time at which the peak concentration occurs. As a reminder, the AUC is concentration integrated over time. A low value points to low exposure. The term MRT denotes a mean duration of stay, worked out from the concentration-time curve.

Chain of Cytochrome P450 2C9 (P11712 whole entry): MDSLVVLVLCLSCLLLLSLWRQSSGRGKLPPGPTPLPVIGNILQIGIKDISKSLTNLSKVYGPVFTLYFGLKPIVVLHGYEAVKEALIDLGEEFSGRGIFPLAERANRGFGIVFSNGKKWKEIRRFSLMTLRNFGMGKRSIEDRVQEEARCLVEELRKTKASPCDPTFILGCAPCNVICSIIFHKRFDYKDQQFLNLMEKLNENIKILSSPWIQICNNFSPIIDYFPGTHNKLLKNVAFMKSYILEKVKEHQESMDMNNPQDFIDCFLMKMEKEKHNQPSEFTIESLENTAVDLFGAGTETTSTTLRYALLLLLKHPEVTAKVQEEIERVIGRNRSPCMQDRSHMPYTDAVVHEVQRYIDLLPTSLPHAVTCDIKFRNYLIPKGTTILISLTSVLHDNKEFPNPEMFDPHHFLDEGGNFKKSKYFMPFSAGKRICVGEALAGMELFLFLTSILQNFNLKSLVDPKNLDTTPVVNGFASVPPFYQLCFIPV

For `O=C(N[C@@H](Cc1c[nH]c2ccc(O)cc12)C(=O)O)c1ccc2c(c1)nc(-c1ccsc1)n2C1CCCCC1`, in the data set on Hepatitis C virus [1], the IC50 was 160 nM.
As to `O=C(N[C@@H](Cc1c[nH]c2ccc(O)cc12)c1cscn1)c1ccc2c(c1)nc(-c1ccco1)n2C1CCCCC1`, the IC50 in the data set on Hepatitis C virus [1] amounted to 270 nM. Also, the CC50 in data set [2] was above 10000 nM. In the data set with Hepatitis C virus [3], the EC50 was determined as 3400 nM.
Consider `Cn1cccc1-c1nc2cc(C(=O)NC3(C(=O)Nc4ccc(/C=C/C(=O)O)cc4)CCC3)ccc2n1C1CCCCC1`, for which the IC50 with Hepatitis C virus [1] was 90 nM; in [4], above 250000 nM. Moreover, the CC50 in data set [2] was above 10000 nM. Besides, in the data set with Hepatitis C virus [3], the EC50 was 700 nM.
Turning to `O=C(N[C@@H](Cc1c[nH]c2ccc(O)cc12)c1cscn1)c1ccc2c(c1)nc(-c1cccs1)n2C1CCCCC1`, in the data set on Hepatitis C virus [1], the IC50 was found to be 450 nM. Also, the CC50 in data set [2] was above 10000 nM. The EC50 with Hepatitis C virus [3] turned out to be 2800 nM.
With `Cn1cccc1-c1nc2cc(C(=O)N[C@@H](Cc3c[nH]c4ccc(O)cc34)C(=O)O)ccc2n1C1CCCCC1`, the half-maximal inhibitory concentration (IC50) with Hepatitis C virus [1] stood at 60 nM.
With `O=C(N[C@@H](Cc1c[nH]c2ccc(O)cc12)c1cscn1)c1ccc2c(c1)nc(-c1ccsc1)n2C1CCCCC1`, the IC50 in the data set on Hepatitis C virus [1] came to 520 nM. Moreover, the CC50 in data set [2] is above 10000 nM. The EC50 in the data set on Hepatitis C virus [3] came to 2900 nM.
Regarding `O=C(N[C@@H](Cc1c[nH]c2ccc(O)cc12)c1cscn1)c1ccc2c(c1)nc(-c1ccoc1)n2C1CCCCC1`, the results for the IC50 in the data set with Hepatitis C virus [1] and at Cytochrome P450 3A4 were 220 nM and 440 nM, respectively. For the same molecule, in data set [2], the CC50 was above 10000 nM. Moreover, the solubility (thermodynamic) at 24 h in data set [5] is below 0.1 µg/mL. For the same molecule, in the data set on Hepatitis C virus [3], the EC50 came out at 3600 nM. The molecule also came in with a t1/2 with Liver microsomes of 26 min.
With `O=C(N[C@@H](Cc1c[nH]c2ccc(O)cc12)c1cscn1)c1ccc2c(c1)nc(-c1ccccn1)n2C1CCCCC1`, the IC50 in the data set with Hepatitis C virus [1] came out at 690 nM. Also, in data set [2], the CC50 was above 10000 nM. In addition, the EC50 in the data set on Hepatitis C virus [3] came to 1900 nM.
The like results for `O=C(N[C@@H](Cc1c[nH]c2ccc(O)cc12)c1cscn1)c1ccc2c(c1)nc(-c1ccccc1)n2C1CCCCC1` were, in that order, 1160 nM, above 10000 nM and 2400 nM.
Turning to `O=C(O)/C=C/c1ccc(NC(=O)C2(NC(=O)c3ccc4c(c3)nc(-c3ccco3)n4C3CCCCC3)CCC2)cc1`, the IC50 in the data set with Hepatitis C virus [1] is 110 nM; in data set [4], above 250000 nM. In addition, the CC50 in data set [2] is above 10000 nM. Moreover, the EC50 with Hepatitis C virus [3] was 1200 nM.
On to `O=C(N[C@@H](Cc1c[nH]c2ccc(O)cc12)C(=O)O)c1ccc2c(c1)nc(-c1ccoc1)n2C1CCCCC1`, for which, in the data set on Hepatitis C virus [1], the IC50 was 30 nM.
Same read-out and setting: the value for `O=C(N[C@@H](Cc1c[nH]c2ccc(O)cc12)C(=O)O)c1ccc2c(c1)nc(-c1ccccc1)n2C1CCCCC1` was 230 nM.
In the case of `O=C(O)/C=C/c1ccc(NC(=O)C2(NC(=O)c3ccc4c(c3)nc(-c3ccccn3)n4C3CCCCC3)CCCC2)cc1`, the CC50 in data set [2] was above 10000 nM. In [5], the thermodynamic solubility at 24 h stood at 100 µg/mL (≈ 173 µM). Also, the EC50 in the data set with Hepatitis C virus [3] stood at 580 nM. In addition, the Papp in data set [6] turned out to be 9.5 ×10⁻⁶ cm/s. Also, the half-life at 10 µM in data set [7] turned out to be 67 min; in data set [8], 17 min. The IC50 at Cytochrome P450 2C9 is 4000 nM; at Cytochrome P450 2C19, 7400 nM; in [4], above 250000 nM. In addition, the Cmax in data set [9] was 580 nM. Also, in data set [10], the Tmax was determined as 30 min. The AUC in data set [11] is 0.51 µM·h. The MRT in data set [12] was determined as 44.4 min. Besides, the fraction unbound in the data set filed under Homo sapiens was 0.124.
With `O=C(N[C@@H](Cc1c[nH]c2ccc(O)cc12)C(=O)O)c1ccc2c(c1)nc(-c1cccs1)n2C1CCCCC1`, in the data set on Hepatitis C virus [1], the IC50 stood at 80 nM.
Still for that read-out and setting: then `O=C(N[C@@H](Cc1c[nH]c2ccc(O)cc12)C(=O)O)c1ccc2c(c1)nc(-c1ccco1)n2C1CCCCC1`, with 80 nM; and `O=C(N[C@@H](Cc1c[nH]c2ccc(O)cc12)C(=O)O)c1ccc2c(c1)nc(-c1ccccn1)n2C1CCCCC1`, with 140 nM.
For `O=C(O)/C=C/c1ccc(NC(=O)C2(NC(=O)c3ccc4c(c3)nc(-c3ccoc3)n4C3CCCCC3)CCCC2)cc1`, the CC50 in data set [2] is above 10000 nM. In data set [5], the thermodynamic solubility at 24 h was 125 µg/mL (≈ 221 µM). The EC50 in the data set with Hepatitis C virus [3] is 880 nM. In data set [6], the Papp stood at 3.9 ×10⁻⁶ cm/s. For the same molecule, the half-life at 10 µM worked out at 77 min in [7] and 54 min in data set [8]. Besides, the values for the IC50 (against Cytochrome P450 2C9; against Cytochrome P450 2C19; in data set [4]) were 11500 nM, 7700 nM and above 250000 nM, respectively.
Consider `O=C(O)/C=C/c1ccc(NC(=O)C2(NC(=O)c3ccc4c(c3)nc(-c3cccs3)n4C3CCCCC3)CCC2)cc1`, for which the IC50 in the data set on Hepatitis C virus [1] was 110 nM; in data set [4], above 250000 nM. Besides, the CC50 in data set [2] was above 10000 nM. For the same molecule, the EC50 in the data set on Hepatitis C virus [3] was 1200 nM.
The like results for `O=C(O)/C=C/c1ccc(NC(=O)C2(NC(=O)c3ccc4c(c3)nc(-c3ccoc3)n4C3CCCCC3)CCC2)cc1` were, in that order, 50 nM, above 250000 nM, above 10000 nM and 1100 nM.
In the same order, the values of `O=C(O)/C=C/c1ccc(NC(=O)C2(NC(=O)c3ccc4c(c3)nc(-c3ccccn3)n4C3CCCCC3)CCC2)cc1` are 100 nM, above 250000 nM, above 10000 nM and 700 nM.
In the same order, the values of `O=C(O)/C=C/c1ccc(NC(=O)C2(NC(=O)c3ccc4c(c3)nc(-c3ccccc3)n4C3CCCCC3)CCC2)cc1` are 200 nM, above 250000 nM, above 10000 nM and 1200 nM.
In the case of `O=C(O)/C=C/c1ccc(NC(=O)C2(NC(=O)c3ccc4c(c3)nc(-c3ccsc3)n4C3CCCCC3)CCC2)cc1`, the IC50 in the data set with Hepatitis C virus [1] is 120 nM; in data set [4] it was above 250000 nM. Moreover, the CC50 in data set [2] is above 10000 nM. In the data set with Hepatitis C virus [3], the EC50 amounted to 1500 nM.
As to `Cn1cccc1-c1nc2cc(C(=O)N[C@@H](Cc3c[nH]c4ccc(O)cc34)c3cscn3)ccc2n1C1CCCCC1`, in the data set on Hepatitis C virus [1], the IC50 came to 730 nM. The CC50 in [2] is above 10000 nM. The EC50 in the data set on Hepatitis C virus [3] came out at 2700 nM.

These data come from ChEMBL document CHEMBL1155433, “Benzimidazole Thumb Pocket I finger-loop inhibitors of HCV NS5B polymerase: improved drug-like properties through C-2 SAR in three sub-series” (Bioorg Med Chem Lett, 2010).
